According to ChEMBL document CHEMBL3351725, “Design, synthesis and biological evaluation of (E)-3-(3,4-dihydroxyphenyl)acrylylpiperazine derivatives as a new class of tubulin polymerization inhibitors” (Bioorg Med Chem, 2014):
Values after ≈ are worked out from the molar mass of the structure shown.

What was measured:
MCF7 [1] = assay: Antiproliferative activity against human MCF7 cells after 48 hrs by MTT assay; format: functional, cell-based; conditions: MCF7, 48 h
Method in brief: (§1)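 Cells diluted to 2 × 10⁴ cells/mL in complete medium, seeded in 96-well plates and incubated 24 h at 37 °C, 5% CO₂ before compound addition at preset concentrations; colchicine and CA-4 as positive references. After 48 h exposure, MTT added; 4 h later 10% SDS-5% isobutyl alcohol-0.01 M HCl extraction solution added, overnight at 37 °C, absorbance read at 570 nm.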

A549 = assay: Antiproliferative activity against human A549 cells after 48 hrs by MTT assay; format: functional, cell-based; conditions: A549, 48 h; method in brief: as §1
[2] = Antiproliferative activity against mouse B16F10 cells after 48 hrs by MTT assay; format: functional, cell-based; conditions: B16-F10, 48 h; method in brief: as §1
Tubulin = Tubulin (Bos taurus, UniProt Q6B856+Q862L2+Q862F3); assay: Inhibition of bovine brain tubulin polymerization after 20 mins by turbidimetric method
MCF7 [3] = assay: Cell cycle arrest in human MCF7 cells assessed as accumulation at G0/G1 phase at 2 ug/ml after 24 hrs by flow cytometry (reference value: 62.34 %); format: functional
MCF7 [4] = assay: Cell cycle arrest in human MCF7 cells assessed as accumulation at G0/G1 phase at 1 ug/ml after 24 hrs by flow cytometry (reference value: 62.34 %); format: functional
MCF7 [5] = assay: Cell cycle arrest in human MCF7 cells assessed as accumulation at S phase at 1 ug/ml after 24 hrs by flow cytometry (reference value: 13.05 %); format: functional
MCF7 [6] = assay: Cell cycle arrest in human MCF7 cells assessed as accumulation at G2/M phase at 1 ug/ml after 24 hrs by flow cytometry (reference value: 24.61 %); format: functional
MCF7 [7] = assay: Cell cycle arrest in human MCF7 cells after 24 hrs by flow cytometry; format: functional, cell-based
MCF7 [8] = assay: Cell cycle arrest in human MCF7 cells assessed as accumulation at S phase at 2 ug/ml after 24 hrs by flow cytometry (reference value: 13.05 %); format: functional
MCF7 [9] = assay: Cell cycle arrest in human MCF7 cells assessed as accumulation at G2/M phase at 2 ug/ml after 24 hrs by flow cytometry (reference value: 24.61 %); format: functional

| IC50 (MCF7 [1]) | IC50 (A549) | IC50 (Tubulin) | Structure (SMILES) | IC50 [2] | Activity (MCF7 [3]) | Activity (MCF7 [4]) | Activity (MCF7 [5]) | Activity (MCF7 [6]) | Activity (MCF7 [7]) | Activity (MCF7 [8]) | Activity (MCF7 [9]) |
| --- | --- | --- | --- | --- | --- | --- | --- | --- | --- | --- | --- |
| 1.38 µg/mL (≈ 4.03 µM) | 1.43 µg/mL (≈ 4.18 µM) | 7.78 µM | O=C(/C=C/c1ccc(O)c(O)c1)N1CCN(c2ccccc2F)CC1 | 2.43 µg/mL (≈ 7.1 µM) | – | – | – | – | – | – | – |
| 1.36 µg/mL (≈ 3.79 µM) | 1.44 µg/mL (≈ 4.01 µM) | 5.46 µM | O=C(/C=C/c1ccc(O)c(O)c1)N1CCN(c2ccccc2Cl)CC1 | 1.82 µg/mL (≈ 5.07 µM) | – | – | – | – | – | – | – |
| 2.06 µg/mL (≈ 7.45 µM) | 6.54 µg/mL (≈ 23.7 µM) | 12.78 µM | CCN1CCN(C(=O)/C=C/c2ccc(O)c(O)c2)CC1 | 6.44 µg/mL (≈ 23.3 µM) | – | – | – | – | – | – | – |
| 1.82 µg/mL (≈ 5.59 µM) | 2.32 µg/mL (≈ 7.13 µM) | 11.61 µM | O=C(/C=C/c1ccc(O)c(O)c1)N1CCN(c2ccccn2)CC1 | 3.01 µg/mL (≈ 9.25 µM) | – | – | – | – | – | – | – |
| 0.54 µg/mL (≈ 1.52 µM) | 0.98 µg/mL (≈ 2.77 µM) | 1.72 µM | COc1ccccc1N1CCN(C(=O)/C=C/c2ccc(O)c(O)c2)CC1 | 1.23 µg/mL (≈ 3.47 µM) | – | – | – | – | – | – | – |
| 1.48 µg/mL (≈ 4.37 µM) | 2.98 µg/mL (≈ 8.81 µM) | 9.28 µM | O=C(/C=C/c1ccc(O)c(O)c1)N1CCN(Cc2ccccc2)CC1 | 3.12 µg/mL (≈ 9.22 µM) | – | – | – | – | – | – | – |
| 1.34 µg/mL (≈ 3.73 µM) | 1.29 µg/mL (≈ 3.6 µM) | 5.28 µM | O=C(/C=C/c1ccc(O)c(O)c1)N1CCN(c2cccc(Cl)c2)CC1 | 1.71 µg/mL (≈ 4.77 µM) | – | – | – | – | – | – | – |
| 1.03 µg/mL (≈ 3.18 µM) | 1.32 µg/mL (≈ 4.07 µM) | 3.14 µM | O=C(/C=C/c1ccc(O)c(O)c1)N1CCN(c2ccccc2)CC1 | 1.78 µg/mL (≈ 5.49 µM) | – | – | – | – | – | – | – |

Second part, the compound before the results:

| Structure (SMILES) | IC50 (MCF7 [1]) | IC50 (A549) | IC50 (Tubulin) | IC50 [2] | Activity (MCF7 [3]) | Activity (MCF7 [4]) | Activity (MCF7 [5]) | Activity (MCF7 [6]) | Activity (MCF7 [7]) | Activity (MCF7 [8]) | Activity (MCF7 [9]) |
| --- | --- | --- | --- | --- | --- | --- | --- | --- | --- | --- | --- |
| O=C(/C=C/c1ccc(O)c(O)c1)N1CCN(c2ccc(F)cc2)CC1 | 1.44 µg/mL (≈ 4.21 µM) | 1.25 µg/mL (≈ 3.65 µM) | 7.39 µM | 1.68 µg/mL (≈ 4.91 µM) | – | – | – | – | – | – | – |
| O=C(/C=C/c1ccc(O)c(O)c1)N1CCN(C(c2ccc(F)cc2)c2ccc(F)cc2)CC1 | 0.43 µg/mL (≈ 0.955 µM) | 0.73 µg/mL (≈ 1.62 µM) | 1.44 µM | 0.52 µg/mL (≈ 1.15 µM) | – | – | – | – | – | – | – |
| O=C(/C=C/c1ccc(O)c(O)c1)N1CCN(c2ccc([N+](=O)[O-])cc2)CC1 | 1.14 µg/mL (≈ 3.09 µM) | 1.56 µg/mL (≈ 4.22 µM) | 4.86 µM | 1.79 µg/mL (≈ 4.85 µM) | – | – | – | – | – | – | – |
| O=C(/C=C/c1ccc(O)c(O)c1)N1CCN(c2ccc(Cl)c(Cl)c2)CC1 | 1.28 µg/mL (≈ 3.25 µM) | 1.74 µg/mL (≈ 4.42 µM) | 4.93 µM | 1.66 µg/mL (≈ 4.22 µM) | – | – | – | – | – | – | – |
| COc1ccc(/C=C\c2cc(OC)c(OC)c(OC)c2)cc1O [COMBRETASTATIN A4] | 0.21 µg/mL (≈ 0.664 µM) | 0.46 µg/mL (≈ 1.45 µM) | – | 0.42 µg/mL (≈ 1.33 µM) | – | – | – | – | – | – | – |
| COc1ccc(N2CCN(C(=O)/C=C/c3ccc(O)c(O)c3)CC2)cc1 | 0.52 µg/mL (≈ 1.47 µM) | 0.93 µg/mL (≈ 2.62 µM) | 1.86 µM | 1.21 µg/mL (≈ 3.41 µM) | – | – | – | – | – | – | – |
| COc1cccc(N2CCN(C(=O)/C=C/c3ccc(O)c(O)c3)CC2)c1 | 0.92 µg/mL (≈ 2.6 µM) | 1.27 µg/mL (≈ 3.58 µM) | 3.08 µM | 1.46 µg/mL (≈ 4.12 µM) | – | – | – | – | – | – | – |
| O=C(/C=C/c1ccc(O)c(O)c1)N1CCN(C(c2ccccc2)c2ccccc2)CC1 | 0.32 µg/mL (≈ 0.772 µM) | 0.54 µg/mL (≈ 1.3 µM) | 0.92 µM | 0.44 µg/mL (≈ 1.06 µM) | 2.63% | 18.33% | 18.18% | 63.39% | Dose-dependent effect | 13.01% | 84.36% |
| COc1cc2c(c(OC)c1OC)-c1ccc(OC)c(=O)cc1[C@@H](NC(C)=O)CC2 [COLCHICINE] | 0.39 µg/mL (≈ 0.976 µM) | 0.58 µg/mL (≈ 1.45 µM) | – | 0.48 µg/mL (≈ 1.2 µM) | – | 4.6% | 11.78% | 83.62% | – | – | – |
| O=C(/C=C/c1ccc(O)c(O)c1)N1CCN(c2cccc(Cl)c2Cl)CC1 | 1.12 µg/mL (≈ 2.85 µM) | 1.68 µg/mL (≈ 4.27 µM) | 4.42 µM | 2.01 µg/mL (≈ 5.11 µM) | – | – | – | – | – | – | – |
| O=C(/C=C/c1ccc(O)c(O)c1)N1CCN(C(c2ccccc2)c2ccc(Cl)cc2)CC1 (configuration not stated) | 0.48 µg/mL (≈ 1.07 µM) | 0.8 µg/mL (≈ 1.78 µM) | 1.56 µM | 0.68 µg/mL (≈ 1.51 µM) | – | – | – | – | – | – | – |
| O=C(/C=C/c1ccc(O)c(O)c1)N1CCN(c2cccc(C(F)(F)F)c2)CC1 | 1.24 µg/mL (≈ 3.16 µM) | 1.74 µg/mL (≈ 4.43 µM) | 5.89 µM | 2.01 µg/mL (≈ 5.12 µM) | – | – | – | – | – | – | – |
| Cc1ccc(N2CCN(C(=O)/C=C/c3ccc(O)c(O)c3)CC2)c(C)c1 | 0.78 µg/mL (≈ 2.21 µM) | 1.02 µg/mL (≈ 2.89 µM) | 2.98 µM | 1.43 µg/mL (≈ 4.06 µM) | – | – | – | – | – | – | – |
